# Test results reported in ChEMBL document CHEMBL1129661, “The chemistry of Pseudomonic acid. 15. Synthesis and antibacterial activity of a series of 5-alkyl, 5-alkenyl, and 5-heterosubstituted oxazoles” (1996).
# Experiments:
# Staphylococcus aureus [1] = test: Minimal inhibitory concentration against Staphylococcus aureus Oxford NCTC 6571; format: functional
# Outline: (§1)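 Agar dilution method. Each plate was spot-inoculated with 1 µL spots, about 10^6 CFU per spot. Plates were incubated 18-24 h at 37 °C.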
# Haemophilus influenzae [2] = test: Minimal inhibitory concentration against Haemophilus influenzae Q1; format: functional; outline: as §1
# Moraxella catarrhalis [3] = test: Minimal inhibitory concentration of compound against Moraxella catarrhalis 1502; format: functional; outline: as §1
# Streptococcus pneumoniae [4] = test: Minimal inhibitory concentration against Streptococcus pneumoniae PU7; format: functional; outline: as §1
# Streptococcus pyogenes [5] = test: Minimal inhibitory concentration against Streptococcus pyogenes CN10; format: functional; outline: as §1
# Staphylococcus aureus [6] = test: Minimal inhibitory concentration of compound against Staphylococcus aureus Russell; format: functional; outline: as §1
# Haemophilus influenzae [7] = test: Minimal inhibitory concentration against Haemophilus influenzae WY21; format: functional; outline: as §1
# Moraxella catarrhalis [8] = test: Minimal inhibitory concentration of compound against Moraxella catarrhalis H; format: functional; outline: as §1
# Streptococcus pyogenes [9] = test: Minimal inhibitory concentration of compound against Streptococcus pyogenes BCA; format: functional; outline: as §1
# Moraxella catarrhalis [10] = test: Minimal inhibitory concentration of compound against Moraxella catarrhalis 1502; No bacterial growth; format: functional, organism-based; outline: as §1
# Streptococcus pneumoniae [11] = test: Minimal inhibitory concentration of compound against Streptococcus pneumoniae PU7; No bacterial growth; format: functional, organism-based; outline: as §1
# Haemophilus influenzae [12] = test: Minimal inhibitory concentration against Haemophilus influenzae H128; format: functional; outline: as §1
# Streptococcus pneumoniae [13] = test: Minimal inhibitory concentration of compound against Streptococcus pneumoniae 1629; format: functional; outline: as §1
Structure (SMILES),MIC (Staphylococcus aureus [1]) [µg/mL],MIC (Haemophilus influenzae [2]) [µg/mL],MIC (Moraxella catarrhalis [3]) [µg/mL],MIC (Streptococcus pneumoniae [4]) [µg/mL],MIC (Streptococcus pyogenes [5]) [µg/mL],MIC (Staphylococcus aureus [6]) [µg/mL],MIC (Haemophilus influenzae [7]) [µg/mL],MIC (Moraxella catarrhalis [8]) [µg/mL],MIC (Streptococcus pyogenes [9]) [µg/mL],MIC (Moraxella catarrhalis [10]),MIC (Streptococcus pneumoniae [11]),MIC (Haemophilus influenzae [12]) [µg/mL],MIC (Streptococcus pneumoniae [13]) [µg/mL]
CCSc1cnc(/C=C(\C)C[C@@H]2OC[C@H](C[C@@H]3O[C@H]3[C@@H](C)[C@H](C)O)[C@@H](O)[C@H]2O)o1,8,1,8,8,4,,,,,,,,
C/C(=C\c1ncc(C=O)o1)C[C@@H]1OC[C@H](C[C@@H]2O[C@H]2[C@@H](C)[C@H](C)O)[C@@H](O)[C@H]1O,2,4,8,64,16,,,,,,,,
CCOc1cnc(/C=C(\C)C[C@@H]2OC[C@H](C[C@@H]3O[C@H]3[C@@H](C)[C@H](C)O)[C@@H](O)[C@H]2O)o1,2,0.5,4,2,2,,,,,,,,
COC(=O)c1nc(/C=C(\C)C[C@@H]2OC[C@H](C[C@@H]3O[C@H]3[C@@H](C)[C@H](C)O)[C@@H](O)[C@H]2O)oc1OC,> 128,128,> 128,> 128,> 128,,,,,,,,
CCc1cnc(/C=C(\C)C[C@@H]2OC[C@H](C[C@@H]3O[C@H]3[C@@H](C)[C@H](C)O)[C@@H](O)[C@H]2O)o1,2,2,16,16,,,,,,,,,
C/C(=C\c1ncc([S+]([O-])c2ccccc2)o1)C[C@@H]1OC[C@H](C[C@@H]2O[C@H]2[C@@H](C)[C@H](C)O)[C@@H](O)[C@H]1O (stereo partly drawn),16,2,16,16,4,,,,,,,,
CCOC(=O)Oc1cnc(/C=C(\C)C[C@@H]2OC[C@H](C[C@@H]3O[C@H]3[C@@H](C)[C@H](C)O)[C@@H](O)[C@H]2O)o1,> 128,32,32,> 128,> 128,,,,,,,,
C/C(=C\c1ncc(Sc2ccccc2)o1)C[C@@H]1OC[C@H](C[C@@H]2O[C@H]2[C@@H](C)[C@H](C)O)[C@@H](O)[C@H]1O,,8,8,32,4,16,,,,,,,
C/C(=C\c1ncc(C(=O)[O-])o1)C[C@@H]1OC[C@H](C[C@@H]2O[C@H]2[C@@H](C)[C@H](C)O)[C@@H](O)[C@H]1O.[Na+],> 128,> 128,> 128,> 128,> 128,,,,,,,,
C/C(=C\c1ncc(CCCC(=O)[O-])o1)C[C@@H]1OC[C@H](C[C@@H]2O[C@H]2[C@@H](C)[C@H](C)O)[C@@H](O)[C@H]1O.[Na+],32,,32,64,64,,8,,,,,,
CC[S+]([O-])c1cnc(/C=C(\C)C[C@@H]2OC[C@H](C[C@@H]3O[C@H]3[C@@H](C)[C@H](C)O)[C@@H](O)[C@H]2O)o1 (stereo partly drawn),8,0.13,,4,8,,,16,,,,,
C/C(=C\c1ncc(CCCCCCCCC(=O)[O-])o1)C[C@@H]1OC[C@H](C[C@@H]2O[C@H]2[C@@H](C)[C@H](C)O)[C@@H](O)[C@H]1O.[Na+],4,4,8,4,1,,,,,,,,
C/C(=C\c1ncc(/C=C/C(=O)[O-])o1)C[C@@H]1OC[C@H](C[C@@H]2O[C@H]2[C@@H](C)[C@H](C)O)[C@@H](O)[C@H]1O.[Na+],64,16,16,64,64,,,,,,,,
COC(=O)/C=C/c1cnc(/C=C(\C)C[C@@H]2OC[C@H](C[C@@H]3O[C@H]3[C@@H](C)[C@H](C)O)[C@@H](O)[C@H]2O)o1,2,0.5,,1,,,,,4,,,,
COC(=O)c1nc(/C=C(\C)C[C@@H]2OC[C@H](C[C@@H]3O[C@H]3[C@@H](C)[C@H](C)O)[C@@H](O)[C@H]2O)oc1N1CCCCC1,16,2,,32,128,,,,,No growth,,,
COC(=O)CCCc1cnc(/C=C(\C)C[C@@H]2OC[C@H](C[C@@H]3O[C@H]3[C@@H](C)[C@H](C)O)[C@@H](O)[C@H]2O)o1,1,,2,4,0.5,,1,,,,,,
C/C(=C\c1ncc(CO)o1)C[C@@H]1OC[C@H](C[C@@H]2O[C@H]2[C@@H](C)[C@H](C)O)[C@@H](O)[C@H]1O,32,2,8,,32,,,,,,No growth,,
CCCCc1cnc(/C=C(\C)C[C@@H]2OC[C@H](C[C@@H]3O[C@H]3[C@@H](C)[C@H](C)O)[C@@H](O)[C@H]2O)o1,1,1,4,4,0.5,,,,,,,,
C/C(=C\c1ncc(Oc2ccccc2)o1)C[C@@H]1OC[C@H](C[C@@H]2O[C@H]2[C@@H](C)[C@H](C)O)[C@@H](O)[C@H]1O,8,,16,16,8,,,,,,,8,
COC(=O)/C=C\c1cnc(/C=C(\C)C[C@@H]2OC[C@H](C[C@@H]3O[C@H]3[C@@H](C)[C@H](C)O)[C@@H](O)[C@H]2O)o1,8,,8,16,16,,0.25,,,,,,
C/C(=C\C(=O)OCCCCCCCCC(=O)O)C[C@@H]1OC[C@H](C[C@@H]2O[C@H]2[C@@H](C)[C@H](C)O)[C@@H](O)[C@H]1O [MUPIROCIN],0.25,0.03,0.25,0.25,0.13,,,,,,,,
C/C(=C\c1ncco1)C[C@@H]1OC[C@H](C[C@@H]2O[C@H]2[C@@H](C)[C@H](C)O)[C@@H](O)[C@H]1O,16,2,4,,32,,,,,,,,128
COC(=O)CCCCCCCCc1cnc(/C=C(\C)C[C@@H]2OC[C@H](C[C@@H]3O[C@H]3[C@@H](C)[C@H](C)O)[C@@H](O)[C@H]2O)o1,4,4,64,8,4,,,,,,,,
C/C(=C\c1ncc(C2SCCCS2)o1)C[C@@H]1OC[C@H](C[C@@H]2O[C@H]2[C@@H](C)[C@H](C)O)[C@@H](O)[C@H]1O,1,1,0.5,4,1,,,,,,,,
COC(=O)c1cnc(/C=C(\C)C[C@@H]2OC[C@H](C[C@@H]3O[C@H]3[C@@H](C)[C@H](C)O)[C@@H](O)[C@H]2O)o1,4,1,8,8,8,,,,,,,,
C/C(=C\c1ncc(N(C)c2ccccc2)o1)C[C@@H]1OC[C@H](C[C@@H]2O[C@H]2[C@@H](C)[C@H](C)O)[C@@H](O)[C@H]1O,16,,32,32,16,,,,,,,16,
C/C(=C\c1ncc(N2CCCCC2)o1)C[C@@H]1OC[C@H](C[C@@H]2O[C@H]2[C@@H](C)[C@H](C)O)[C@@H](O)[C@H]1O,8,0.5,,8,4,,,8,,,,,
